The results in this text go back to ChEMBL document CHEMBL1123537, “Carbocyclic analogues of 5-halocytosine nucleosides” (1986).

≈ marks a conversion by molar mass, not a printed value. Some results are limits rather than exact numbers.

For test [1], the system named is Vero. Kind of test: C(compound) was tested for antiviral activity against Herpes Simplex Virus-2(MS strain) in vero cells (african green monkey kidney cells). In kind it is functional, Chlorocebus sabaeus.
The subject of test [2] is MDCK. The experiment in a line: Compound was tested for antiviral activity against influenza virus (Ao) in MDCK cells. In kind it is functional, Canis lupus familiaris. Summed up:
(§1)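 MDCK monolayers were infected at 32 CCID50 per well, in triplicate, with seven serial half-log10 compound dilutions spanning cytotoxic to noncytotoxic levels. Media were reinforced BME or MEM with 2% FBS, or MEM with trypsin (15 or 10 μg/mL). Plates were held 4–5 days at 37 °C, CPE was scored 0–4, and VR, ratio to ribavirin VR, and MIC50 were derived.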

The species entered for test [3] is Oryctolagus cuniculus. The experiment in a line: Compound was tested for antiviral activity against Herpes Simplex Virus-1 (377 strain) in primary rabbit kidney cells. It is filed as functional. Summed up: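 Primary rabbit kidney monolayers (MEM; 5% calf serum growth, 2% FBS maintenance) were challenged with HSV-1 E-377 (TK+), 32 CCID50/well, in triplicate. Seven half-log10 dilutions ranged from cytotoxic to noncytotoxic, with cytotoxicity and uninfected controls. After 4–5 days at 37 °C, CPE was scored 0–4 and converted to VR; ara-A ratio and 50% CPE-inhibitory concentration (MIC50) were also determined.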

In test [4] the test system is Epidermoid carcinoma cell line. Kind of test: Compound was tested for its antiviral activity against Herpes Simplex Virus-1(HF strain) in human epidermoid carcinoma cells (H.Ep.-2) measured as virus rating (VR). It is filed as functional. Summed up:
(§2)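 […] HSV-1 strain HF in human H.Ep.-2 monolayers (MEM, 5% calf serum growth, 2% FBS maintenance), 32 CCID50/well, in triplicate wells. Seven compound concentrations in half-log10 steps were used, cytotoxic to noncytotoxic. Plates were kept at 37 °C for 4 or 5 days; microscopic CPE was scored 0 (none) to 4 (100%) and a virus rating was calculated from the scores, with ara-A as positive control.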

The test system of test [5] is Vero. The experiment in a line: Compound was tested for its potency against Herpes Simplex Virus-2 (MS strain) in vero cells (african green monkey kidney cells). It is filed as functional. The conditions noted are these: Chlorocebus sabaeus.
In test [6] the test system is Vero. Kind of test: Compound was tested for antiviral activity against Herpes Simplex Virus-2(MS strain) in vero cells (african green monkey kidney cells). It is filed as functional, Chlorocebus sabaeus.
Test [7] relates to MDCK. Kind of test: (§3) Compound was tested for its potency against influenza virus (Ao) in MDCK cells. It is filed as functional, Canis lupus familiaris. Summed up:
as §1

Test [8] relates to Epidermoid carcinoma cell line. The experiment in a line: Compound was tested for its potency against Herpes Simplex Virus-1(HF strain) in human epidermoid carcinoma cells. In kind it is functional. Summed up: as §2
In test [9] the test system is MDCK. Described as §3. In kind it is functional. The conditions noted are these: Canis lupus familiaris. Summed up:
as §1

Test [10] is described as follows: Ratio of the VR of the C-cytosine nucleoside to the VR of ribavirin. It is filed as functional. Summed up:
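Influenza A (A0/PR/8/34 in MDCK; A2/Aichi/2/68 in primary rhesus monkey kidney) CPE-inhibition in monolayers with various media (reinforced BME or MEM plus serum, or trypsin-containing MEM). Triplicate wells at 32 CCID50/well, seven serial half-log10 concentrations spanning cytotoxic to noncytotoxic, 37 °C 4 or 5 days. CPE scored 0–4 microscopically; VR by modified Ehrlich method, divided by concurrent ribavirin VR.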

In the case of `Nc1ccn(C2CC(O)C(CO)C2)c(=O)n1` (centres undefined), the VR in test [1] was determined as 1.9; in test [2] it was 0; in test [3], 2.6; in test [4], 0. Moreover, the MIC50 in test [3] was below 26 µg/mL; in [5], 44 µg/mL (≈ 195 µM).

With `Nc1nc(=O)n([C@@H]2C[C@H](CO)[C@@H](O)[C@H]2O)cc1I`, the VR in test [2] is recorded as 0.2; in [6], 0.

On to `Nc1nc(=O)n(C2CC(CO)CC2O)cc1I` (centres undefined), for which the results for the VR in test [2] and in test [7] were 0 and 0.5, respectively.

Regarding `Nc1nc(=O)n(C2CC(O)C(CO)C2)cc1I` (centres undefined), the VR in test [4] was 0; in [6], 1. In test [5], this compound yielded an MIC50 of 340 µg/mL (≈ 968 µM).

Regarding `Nc1ccn([C@@H]2C[C@H](CO)[C@@H](O)[C@@H]2O)c(=O)n1`, the MIC50 in test [8] turned out to be 95 µg/mL (≈ 394 µM); in [9] it was 312 µg/mL (≈ 1290 µM); in [3] it was 30 µg/mL (≈ 124 µM); in [5], 13 µg/mL (≈ 53.9 µM). For the same compound, the VR in test [2] is reported as 0.8; in [3], 1.8; in test [4] it was 0.6; in test [6], 2.4. For the same compound, the Ratio in test [10] was 0.2.

Take `Nc1nc(=O)n(C2CC(CO)C(O)C2O)cc1Cl` (centres undefined): the VR in [2] is reported as 0.4. Further, in test [10], the Ratio is 0.1.

In the case of `Nc1nc(=O)n([C@@H]2C[C@H](CO)[C@@H](O)[C@@H]2O)cc1I`, the VR in test [4] worked out at 0; in test [6], 2.2. The MIC50 in [5] worked out at 197 µg/mL (≈ 537 µM).

`Nc1ccn(C2CC(CO)CC2O)c(=O)n1` (centres undefined): the figures for the VR in test [2] and in [4] were 0.1 and 0, respectively.

Regarding `Nc1ccn([C@@H]2C[C@H](CO)[C@@H](O)[C@H]2O)c(=O)n1`, the values for the MIC50 in test [8], in test [9] and in test [5] were 71 µg/mL (≈ 294 µM), 2.6 µg/mL (≈ 10.8 µM) and 2.4 µg/mL (≈ 9.95 µM), respectively. For the same compound, the VR in test [2] was 3.5; in test [4] it was 0.8; in [6], 3.2. In addition, the Ratio in test [10] is 0.73.

As to `Nc1nc(=O)n(C2CC(O)C(CO)C2)cc1Cl` (centres undefined), the MIC50 in [5] came out at 270 µg/mL (≈ 1040 µM). The compound further had a VR in [6] of 0.7.

Turning to `Nc1nc(=O)n(C2CC(O)C(CO)C2)cc1Br` (centres undefined), the VR was found to be 0 in test [4] and 2.6 in test [6]. In [5], the MIC50 turned out to be 62 µg/mL (≈ 204 µM).

For `Nc1nc(=O)n(C2CC(CO)C(O)C2O)cc1Br` (centres undefined), in [9], the MIC50 was 150 µg/mL (≈ 469 µM). In test [2], this compound had a VR of 1.5. In test [10], the Ratio was 0.36.
